According to ChEMBL document CHEMBL1629612, “Characterization and sequence analysis of extended-spectrum-{beta}-lactamase-encoding genes from Escherichia coli, Klebsiella pneumoniae, and Proteus mirabilis isolates collected during tigecycline phase 3 clinical trials” (2009):
≈ marks a conversion by molar mass, not a printed value.

What was measured:
Format in all cases: functional
Escherichia coli [1] = test: Antimicrobial activity against Escherichia coli expressing beta-lactamase AmpC and extended-spectrum beta-lactamase by Etest
Summary of the method: (§1)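 Clinical isolates from tigecycline phase 3 trials were received as frozen primary cultures. Serial isolates from one patient were riboprinted, and only the first of identical strains was kept. β-Lactamase genes were assigned by PCR. ESBL confirmation used Etest ESBL strips carrying ceftazidime or cefotaxime, alone and combined with clavulanic acid, following the strip maker's instructions.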

Escherichia coli [2] = test: Antimicrobial activity against Escherichia coli expressing beta-lactamase AmpC by Etest; summary of the method: as §1
Klebsiella pneumoniae [3] = test: Antimicrobial activity against Klebsiella pneumoniae expressing beta-lactamase CTX by Etest based on multiple determinants
Summary of the method: (§2)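 Clinical isolates from tigecycline phase 3 trials were received as frozen primary cultures. Repeat isolates from one patient were riboprinted, and only the first of identical strains was kept. β-lactamase genes were assigned by PCR against control strains, plus isoelectric focusing. ESBL confirmation used Etest ESBL strips carrying ceftazidime or cefotaxime with clavulanic acid, read per the manufacturer's instructions.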

Escherichia coli [4] = test: Antimicrobial activity against Escherichia coli expressing beta-lactamase CTX and SHV by Etest; summary of the method: as §1
Escherichia coli [5] = test: Antimicrobial activity against Escherichia coli expressing beta-lactamase CTX by Etest based on multiple determinants; summary of the method: as §1
Escherichia coli [6] = test: Antimicrobial activity against Escherichia coli extended-spectrum beta-lactamase producing isolate by Etest; summary of the method: as §1
Klebsiella pneumoniae [7] = test: Antimicrobial activity against Klebsiella pneumoniae extended-spectrum beta-lactamase producing isolate by Etest; summary of the method: as §2
Proteus mirabilis [8] = test: Antimicrobial activity against Proteus mirabilis extended-spectrum beta-lactamase producing isolate by Etest; summary of the method: as §2
Escherichia coli [9] = test: Antimicrobial activity against Escherichia coli expressing beta-lactamase CTX by Etest based on single determinant; summary of the method: as §1
Klebsiella pneumoniae [10] = test: Antimicrobial activity against Klebsiella pneumoniae expressing beta-lactamase SHV by Etest based on single determinant; summary of the method: as §2
Klebsiella pneumoniae [11] = test: Antimicrobial activity against Klebsiella pneumoniae expressing beta-lactamase SHV by Etest based on multiple determinants; summary of the method: as §2
Klebsiella pneumoniae [12] = test: Antimicrobial activity against Klebsiella pneumoniae expressing beta-lactamase CTX by Etest based on single determinant; summary of the method: as §2
Klebsiella pneumoniae [13] = test: Antimicrobial activity against Klebsiella pneumoniae expressing beta-lactamase SHV and CTX by Etest; summary of the method: as §2
Klebsiella pneumoniae [14] = test: Antimicrobial activity against Klebsiella pneumoniae expressing extended-spectrum beta-lactamase and beta-lactamase AmpC by Etest; summary of the method: as §1
Klebsiella pneumoniae [15] = test: Antimicrobial activity against Klebsiella pneumoniae expressing beta-lactamase DHA by Etest; summary of the method: as §1
Proteus mirabilis [16] = test: Antimicrobial activity against Proteus mirabilis expressing extended-spectrum beta-lactamase by Etest based on single determinant; summary of the method: as §2
Proteus mirabilis [17] = test: Antimicrobial activity against Proteus mirabilis expressing extended-spectrum beta-lactamase by Etest based on multiple determinants; summary of the method: as §2
Proteus mirabilis [18] = test: Antimicrobial activity against Proteus mirabilis expressing beta-lactamase AmpC by Etest; summary of the method: as §2

C[C@@H](O)[C@H]1C(=O)N2C(C(=O)O)=C(SCCNC=N)C[C@H]12 [IMIPENEM ANHYDROUS]
MIC50 (Escherichia coli [1]): 0.25 µg/mL (≈ 0.835 µM)
MIC90 (Escherichia coli [1]): 0.5 µg/mL (≈ 1.67 µM)
MIC (Escherichia coli [2]): 0.12 µg/mL (≈ 0.401 µM)
MIC50 (Klebsiella pneumoniae [3]): 0.25 µg/mL (≈ 0.835 µM)
MIC90 (Klebsiella pneumoniae [3]): 0.5 µg/mL (≈ 1.67 µM)
MIC50 (Escherichia coli [4]): ≤ 0.12 µg/mL
MIC90 (Escherichia coli [4]): 0.25 µg/mL (≈ 0.835 µM)
MIC50 (Escherichia coli [5]): ≤ 0.12 µg/mL
MIC90 (Escherichia coli [5]): 0.25 µg/mL (≈ 0.835 µM)
MIC50 (Escherichia coli [6]): ≤ 0.12 µg/mL
MIC90 (Escherichia coli [6]): 0.25 µg/mL (≈ 0.835 µM)
MIC50 (Klebsiella pneumoniae [7]): 0.25 µg/mL (≈ 0.835 µM)
MIC90 (Klebsiella pneumoniae [7]): 1 µg/mL (≈ 3.34 µM)
MIC50 (Proteus mirabilis [8]): 2 µg/mL (≈ 6.68 µM)
MIC90 (Proteus mirabilis [8]): 4 µg/mL (≈ 13.4 µM)
MIC50 (Escherichia coli [9]): ≤ 0.12 µg/mL
MIC90 (Escherichia coli [9]): 0.25 µg/mL (≈ 0.835 µM)
MIC50 (Klebsiella pneumoniae [10]): 0.25 µg/mL (≈ 0.835 µM)
MIC90 (Klebsiella pneumoniae [10]): 1 µg/mL (≈ 3.34 µM)
MIC (Klebsiella pneumoniae [11]): 0.12 µg/mL (≈ 0.401 µM)
MIC50 (Klebsiella pneumoniae [12]): 0.25 µg/mL (≈ 0.835 µM)
MIC90 (Klebsiella pneumoniae [12]): 0.5 µg/mL (≈ 1.67 µM)
MIC50 (Klebsiella pneumoniae [13]): 0.25 µg/mL (≈ 0.835 µM)
MIC90 (Klebsiella pneumoniae [13]): 0.5 µg/mL (≈ 1.67 µM)
MIC (Klebsiella pneumoniae [14]): 0.06 µg/mL (≈ 0.2 µM)
MIC (Klebsiella pneumoniae [15]): 0.5 µg/mL (≈ 1.67 µM)
MIC (Proteus mirabilis [16]): 0.5 µg/mL (≈ 1.67 µM)
MIC (Proteus mirabilis [17]): 2 µg/mL (≈ 6.68 µM)
MIC (Proteus mirabilis [18]): 1 µg/mL (≈ 3.34 µM)

C[C@H]1COc2c(N3CCN(C)CC3)c(F)cc3c(=O)c(C(=O)O)cn1c23.C[C@H]1COc2c(N3CCN(C)CC3)c(F)cc3c(=O)c(C(=O)O)cn1c23.O [LEVOFLOXACIN]
MIC50 (Escherichia coli [1]): 16 µg/mL
MIC90 (Escherichia coli [1]): > 16 µg/mL
MIC50 (Klebsiella pneumoniae [3]): 4 µg/mL
MIC90 (Klebsiella pneumoniae [3]): 16 µg/mL
MIC50 (Escherichia coli [4]): 16 µg/mL
MIC90 (Escherichia coli [4]): > 16 µg/mL
MIC50 (Escherichia coli [5]): > 16 µg/mL
MIC90 (Escherichia coli [5]): > 16 µg/mL
MIC50 (Escherichia coli [6]): 16 µg/mL
MIC90 (Escherichia coli [6]): > 16 µg/mL
MIC50 (Klebsiella pneumoniae [7]): 2 µg/mL
MIC90 (Klebsiella pneumoniae [7]): > 16 µg/mL
MIC50 (Proteus mirabilis [8]): 8 µg/mL
MIC90 (Proteus mirabilis [8]): > 16 µg/mL
MIC50 (Escherichia coli [9]): 16 µg/mL
MIC90 (Escherichia coli [9]): > 16 µg/mL
MIC50 (Klebsiella pneumoniae [10]): 0.5 µg/mL
MIC90 (Klebsiella pneumoniae [10]): 16 µg/mL
MIC (Klebsiella pneumoniae [11]): 0.12 µg/mL
MIC50 (Klebsiella pneumoniae [12]): 4 µg/mL
MIC90 (Klebsiella pneumoniae [12]): > 16 µg/mL
MIC50 (Klebsiella pneumoniae [13]): 0.5 µg/mL
MIC90 (Klebsiella pneumoniae [13]): > 16 µg/mL
MIC (Klebsiella pneumoniae [14]): 2 µg/mL
MIC (Proteus mirabilis [16]): 0.12 µg/mL
MIC (Proteus mirabilis [17]): 2 µg/mL
MIC (Proteus mirabilis [18]): 4 µg/mL
